NadD block = blocks S. aureus nicotinate mononucleotide adenylyltransferase; inhibition, % at 20 µM; purified NadD enzyme, colorimetric absorbance read-out; 360,000 compounds, 0.78% hits; in the data active = inhibition above about 26%
Scp-1 inhibitor = inhibitors of human Scp-1 phosphatase. Recombinant Scp1, phosphopeptide, malachite green phosphate absorbance. inhibition, % at 20 µM. 340,000 compounds, 0.88% hits;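 active = inhibition above about 50% at 20 µM, limit read from the data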;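 also: plate controls were DMSO wells with enzyme for no effect and wells lacking enzyme for full effect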
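Test system: SCP-1 catalytic domain; Buffer or medium: Acidic Tris acetate buffer with magnesium and detergent; Also added: Phosphorylated 17-residue peptide substrate; Compound: single 20 µM dose, 1% DMSO; Schedule: enzyme reaction 45 min at room temperature, colour 5 min, stabilisation 30 min; Signal: Phosphate-binding colour reagent, absorbance read at 630 nm.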
LMPTP inh = blocks human LMPTP phosphatase; P24666; recombinant LMPTP-A, OMFP fluorogenic substrate, fluorescence intensity; inhibition, % at 20 µM; 360,000 compounds, 0.22% hits;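 active = compounds that cut the enzyme signal by at least half of the control window in the single-dose screen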;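 also: plate controls were DMSO wells with enzyme plus substrate for no effect and substrate without enzyme for full effect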
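Test system – LMPTP-A phosphatase enzyme · Quantity – 0.625 nM LMPTP-A final · Reagent – OMFP substrate, 400 µM final · Dosing – one test concentration per compound, 20 µM, with 3% DMSO overall · Timing – 50 min enzyme reaction at room temperature, protected from light · Detection – fluorescence intensity · Controls – substrate-only low control, DMSO enzyme-plus-substrate high control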
STEP block = blocks human striatal-enriched tyrosine phosphatase. P54829. recombinant STEP, OMFP fluorogenic substrate, fluorescence. 360,000 compounds, 0.25% hits. AID 588621. inhibition, % at 20 µM;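 active = inhibition at 20 µM, scaled per plate between control wells, above about 37%, limit read from the data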;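 also: 0% = DMSO with enzyme and substrate and 100% = substrate only without enzyme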
Target sequence (P54829 whole entry, looked up): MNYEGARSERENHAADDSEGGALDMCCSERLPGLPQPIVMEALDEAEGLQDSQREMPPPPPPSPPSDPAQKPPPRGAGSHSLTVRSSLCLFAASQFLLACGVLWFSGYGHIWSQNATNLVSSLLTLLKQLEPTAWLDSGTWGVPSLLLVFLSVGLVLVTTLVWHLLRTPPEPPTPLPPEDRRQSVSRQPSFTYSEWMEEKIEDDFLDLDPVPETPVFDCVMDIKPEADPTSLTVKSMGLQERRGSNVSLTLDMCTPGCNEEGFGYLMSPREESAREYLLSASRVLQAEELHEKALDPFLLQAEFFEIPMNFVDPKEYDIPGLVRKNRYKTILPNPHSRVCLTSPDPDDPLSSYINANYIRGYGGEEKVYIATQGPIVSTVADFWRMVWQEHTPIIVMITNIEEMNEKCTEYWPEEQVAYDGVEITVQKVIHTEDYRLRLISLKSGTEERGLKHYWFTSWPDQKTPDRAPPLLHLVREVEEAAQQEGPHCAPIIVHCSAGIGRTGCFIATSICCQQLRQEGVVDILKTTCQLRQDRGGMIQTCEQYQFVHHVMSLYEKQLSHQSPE
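System: STEP (striatal-enriched tyrosine phosphatase) enzyme, cell-free; medium: Bis-Tris pH 6.0 buffer with DTT, detergent; dosing: 20 µM, 1% DMSO; times: reaction 20 min, ambient temperature; detection: fluorescence, 480/540 nm; read-out basis: normalized % inhibition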
DNMT1 inh = DNMT1 (human) enzyme inhibition. P26358. DNMT1 molecular beacon, Hinp1I cleavage, fluorescence. inhibition (reported as % activation of signal), % at 10 µM. 360,000 compounds, 0.83% hits. AID 588458; in the data active = inhibition above about 50%
SUMO1 PPI mod = SUMO1-SIM interaction modulation; P63165; SUMO1 binding to a labelled peptide, TR-FRET, 1 h; inhibition, % at 20 µM; 360,000 compounds, 0.33% hits; AID 602429; in the data active = inhibition above about 37%
Scp1 confirm = confirmation of human Scp-1 phosphatase inhibitors; inhibition, % at 20 µM; AID 540281; 2,500 compounds, 61% hits; shares compounds with Scp-1 inhibitor; recombinant SCP-1 catalytic domain, phosphate release, malachite green absorbance;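 also: plate controls were DMSO with enzyme for no effect and buffer wells lacking enzyme for full effect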
Scp-1 MG ctr = counter-screen for Scp-1 inhibitors: colorimetric interference. shares compounds with Scp-1 inhibitor. Colorimetric interference counterscreen, malachite green absorbance 630 nm. apparent inhibition (interference), % at 20 µM. 2,500 tested, under 10 active. AID 540313;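 also: compounds added after enzyme reaction finished so only phosphate colour detection is probed; plate controls were DMSO wells with completed Scp-1 reaction for no effect and substrate wells lacking enzyme for full effect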
Scp1 DSF = validation of human Scp-1 inhibitors by thermal shift binding; shares compounds with Scp-1 inhibitor; Recombinant SCP1, Sypro Orange thermal shift Tm; thermal shift relative to vanadate control, % at 40 µM; 1,500 compounds, 25% hits;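 active = substances whose mean melting-temperature shift, as a percentage of the reference inhibitor's shift, reaches about 5.3%, limit read from the data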;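 also: 0% = Tm of DMSO wells and 100% = Tm with sodium orthovanadate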
DNMT1 confirm = DNMT1 inhibition confirmation, single concentration. shares compounds with DNMT1 inh. DNMT1 molecular beacon HinP1I cleavage, fluorescence. inhibition, % at 10 µM. 2,300 compounds, 8% hits. AID 602385;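 active = average inhibition of at least 30% in the single-concentration confirmation test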
Beacon interf = shows spectral interference in the DNMT1 beacon assay | shares compounds with DNMT1 inh | DNMT1 molecular beacon spectral interference counterscreen, fluorescence 485/520 | activation (fluorescence interference), % at 10 µM | 2,300 compounds, 1% hits;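 active = activation of at least 30% at 10 µM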;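 also: DNMT1 catalytic domain with a HinP1I cleavage step and a FAM/dabcyl DNA beacon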
NadD conf = confirmation of Staphylococcus aureus NadD inhibitors; shares compounds with NadD block; inhibition, % at 20 µM; 2,000 compounds, 13% hits; purified S. aureus NadD, colorimetric enzyme assay; AID 624309; in the data active = inhibition mostly above about 42%, no sharp cut-off; inactive = mostly below about 42%
* = called active by the depositor. Shown are actives, neighbours in structure and some others; about 2.4% of the full set was active somewhere.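 The calls were made as follows, unless noted: active = inhibition of at least 30% at 20 µM; inactive = the rest.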

`O=C(NCC(c1cccnc1)N1CCN(c2ccc(F)cc2)CC1)c1ccc(F)cc1` (stereo unspecified) gave NadD block -8.3, Scp-1 inhibitor -3.0, LMPTP inh -0.7, STEP block 0.1, DNMT1 inh -0.6 and SUMO1 PPI mod 1.0.
`O=C(CNC(=O)c1cccc(N2C(=O)c3ccccc3C2=O)c1)Nc1ccc(F)c(F)c1` gave NadD block -6.1, Scp-1 inhibitor -2.2, LMPTP inh 1.0, STEP block 0.7, DNMT1 inh 8.1 and SUMO1 PPI mod -7.7.
For Cn1c(SCc2ccccc2C#N)nc2ccccc2c1=O the results were NadD block -8.1, Scp-1 inhibitor -9.6, LMPTP inh 2.6, STEP block -0.2, DNMT1 inh -2.5 and SUMO1 PPI mod 4.4.
For C#Cc1ccc([C@@H]2C=C(C(=O)O)O[C@H](OCC)[C@H]2CCCO)cc1 the results were NadD block 0.6, Scp-1 inhibitor 52.6*, LMPTP inh -1.2, STEP block 11.9, DNMT1 inh 52.4*, SUMO1 PPI mod 30.5, Scp1 confirm 47.2*, Scp-1 MG ctr -17.2, Scp1 DSF -13.0, DNMT1 confirm 3.2 and Beacon interf 0.3.
For CC(C)C(=O)Nc1ccc(Cl)cc1-c1nc2ccccc2[nH]c1=O the results were NadD block -1.7, Scp-1 inhibitor -7.7, LMPTP inh -1.7, STEP block 0.8, DNMT1 inh 1.4 and SUMO1 PPI mod -8.5.
For Cc1cc2cc(CNC(=O)Nc3ccc(Cl)c(Cl)c3)ccc2n1C the results were NadD block 30.6*, Scp-1 inhibitor -8.4, LMPTP inh 4.9, STEP block 3.3, DNMT1 inh 57.5*, SUMO1 PPI mod -23.8, DNMT1 confirm 6.9, Beacon interf 5.3 and NadD conf 16.7.
Screening COC(=O)c1ccc(/C=C/C(=O)OCC(=O)Nc2sccc2C(N)=O)cc1 returned NadD block 5.3, Scp-1 inhibitor 1.9, LMPTP inh 5.5, STEP block -2.1, DNMT1 inh -11.5 and SUMO1 PPI mod -9.3.
CCOC(=O)CC1c2nc3ccccc3cc2CN1C(=O)OCC (stereo unspecified) was read as NadD block 2.5, LMPTP inh -0.1, STEP block -3.3, DNMT1 inh -1.2 and SUMO1 PPI mod -2.7.
`CCOC(=O)c1c(NC(=O)CSc2nnc(-c3c[nH]c4ccccc34)n2C)sc2c1CCCC2` gave NadD block 33.0*, Scp-1 inhibitor 52.6*, LMPTP inh 3.1, STEP block 0.3, DNMT1 inh -27.1, SUMO1 PPI mod 1.1, Scp1 confirm 32.1*, Scp-1 MG ctr 15.4, Scp1 DSF 3.0 and NadD conf 24.6.
CCN(CC)S(=O)(=O)c1ccc(/C=C/C(=O)OCC(=O)NCc2ccco2)cc1 was read as NadD block 7.9, Scp-1 inhibitor 70.8*, LMPTP inh 9.6, STEP block 6.9, DNMT1 inh 63.7*, SUMO1 PPI mod -17.4, Scp1 confirm 78.6*, Scp-1 MG ctr 2.2, Scp1 DSF 4.2, DNMT1 confirm 3.7 and Beacon interf 5.7.
O=C(CSc1nccc(=O)[nH]1)NCc1ccco1 was read as NadD block -3.3, Scp-1 inhibitor 92.8*, LMPTP inh 1.1, STEP block 10.2, DNMT1 inh 76.5*, SUMO1 PPI mod 26.5, Scp1 confirm 69.4*, Scp-1 MG ctr -3.0, Scp1 DSF 2.9, DNMT1 confirm 2.5 and Beacon interf -0.3.
